Type in all cases: functional
In assay [1] the test system is Shigella flexneri. As to the kind of experiment: Antimicrobial activity against Shigella flexneri RCMB 0100542 after overnight incubation by macro-tube dilution technique. In a few lines:
(§1)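 Macro-tube twofold dilution following NCCLS guidance, run in nutrient broth. The first tube held 10 mg compound in 2.0 mL DMSO and was serially halved 1:1 into 1.0 mL broth through tube 14; tube 15 was the control. The inoculum was suspended to turbidity in 5.0 mL broth, 0.2 mL was diluted into 40 mL, and 1.0 mL was added per tube. Tubes were incubated overnight at 37 °C. MIC was the lowest concentration with no growth.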

Assay [2] concerns Staphylococcus aureus. The assay can be described thus: Antimicrobial activity against Staphylococcus aureus RCMB 010027 after overnight incubation by macro-tube dilution technique. The essentials:
as §1

Assay [3] relates to Candida albicans. The assay can be described thus: Antimicrobial activity against Candida albicans RCMB 05035 assessed as diameter of zone inhibition at 5 mg/ml after 72 hrs by agar well diffusion assay. The note with it: RCMB 05035, 72 h, read-out: DIZ. The essentials:
(§2)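 Fungi (1 x10^6 CFU/mL, 100 µL) were spread on Sabouraud dextrose agar. 10 mm wells were loaded with 100 µL of test solution at 5 mg/mL in DMSO, or amphotericin B standard at 1 mg/mL. A DMSO negative control was included. Plates were incubated 72 h at 28 °C. Inhibition zone diameter (mm) was recorded as the average of triplicate runs.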
In general terms: Agar diffusion results depend on both activity and mobility in agar.

Assay [4] has as its system Aspergillus clavatus. As to the kind of experiment: Antimicrobial activity against Aspergillus clavatus RCMB 02593 after 72 hrs by macro-tube dilution technique. The note with it: RCMB 02593, 72 h. The essentials: (§3)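 Twofold macro-tube dilution following NCCLS guidance, run in malt extract broth. 10 mg compound in 2.0 mL DMSO in tube 1 was serially diluted 1:1 through tube 14 into 1.0 mL broth; tube 15 was the control. Culture was suspended to turbidity in 5.0 mL broth, 0.2 mL was diluted into 40 mL, and 1.0 mL was added per tube. Incubation was 72 h at 30 °C. MIC was the lowest concentration with no growth.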

Assay [5] relates to Proteus vulgaris. The assay can be described thus: Antimicrobial activity against Proteus vulgaris RCMB 010085 after overnight incubation by macro-tube dilution technique. The essentials: as §1
In assay [6] the test system is Candida albicans. The assay can be described thus: Antimicrobial activity against Candida albicans RCMB 05035 after 72 hrs by macro-tube dilution technique. The settings on record: RCMB 05035, 72 h. In a few lines:
as §3

Assay [7] relates to Bacillus subtilis. The assay can be described thus: Antimicrobial activity against Bacillus subtilis RCMB 010063 assessed as diameter of zone inhibition at 5 mg/ml after 24 hrs by agar well diffusion assay. The note with it: RCMB 010063, 24 h, read-out: DIZ. The essentials:
(§4)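 Agar well diffusion: 100 µL of 1 x10^8 CFU/mL bacteria was spread on nutrient agar. 10 mm wells received 100 µL of compound at 5 mg/mL in DMSO, or ampicillin or gentamycin standards at 1 mg/mL. DMSO served as negative control. Plates were incubated 24 h at 37 °C. Inhibition zone diameter (mm) was measured as the mean of triplicates.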

Assay [8] relates to Staphylococcus epidermidis. As to the kind of experiment: Antimicrobial activity against Staphylococcus epidermidis RCMB 010024 assessed as diameter of zone inhibition at 5 mg/ml after 24 hrs by agar well diffusion assay. The note with it: RCMB 010024, 24 h, read-out: DIZ. The essentials: as §4
Assay [9] relates to Klebsiella pneumoniae. The assay can be described thus: Antimicrobial activity against Klebsiella pneumoniae RCMB 010093 after overnight incubation by macro-tube dilution technique. In a few lines: as §1
In assay [10] the test system is Proteus vulgaris. The assay can be described thus: Potency index, ratio of Gentamycin IC50 to compound IC50 for Proteus vulgaris RCMB 010085.
Assay [11] deals with Proteus vulgaris. As to the kind of experiment: Antimicrobial activity against Proteus vulgaris RCMB 010085 assessed as diameter of zone inhibition at 5 mg/ml after 24 hrs by agar well diffusion assay. The note with it: RCMB 010085, 24 h, read-out: DIZ. In a few lines: as §4
Assay [12] concerns Klebsiella pneumoniae. The assay can be described thus: Antimicrobial activity against Klebsiella pneumoniae RCMB 010093 assessed as diameter of zone inhibition at 5 mg/ml after 24 hrs by agar well diffusion assay. The note with it: RCMB 010093, 24 h, read-out: DIZ. In a few lines:
as §4

Assay [13] deals with Aspergillus fumigatus. As to the kind of experiment: Antimicrobial activity against Aspergillus fumigatus RCMB 02564 assessed as diameter of zone inhibition at 5 mg/ml after 72 hrs by agar well diffusion assay. The settings on record: RCMB 02564, 72 h, read-out: DIZ. In a few lines:
as §2

Assay [14] has as its system Staphylococcus aureus. As to the kind of experiment: Antimicrobial activity against Staphylococcus aureus RCMB 010027 assessed as diameter of zone inhibition at 5 mg/ml after 24 hrs by agar well diffusion assay. The settings on record: RCMB 010027, 24 h, read-out: DIZ. In a few lines: as §4
The test system of assay [15] is Shigella flexneri. As to the kind of experiment: Antimicrobial activity against Shigella flexneri RCMB 0100542 assessed as diameter of zone inhibition at 5 mg/ml after 24 hrs by agar well diffusion assay. The note with it: RCMB 0100542, 24 h, read-out: DIZ. In a few lines: as §4
For assay [16], the system named is Bacillus subtilis. The assay can be described thus: Antimicrobial activity against Bacillus subtilis RCMB 010063 after overnight incubation by macro-tube dilution technique. The essentials:
as §1

Assay [17] has as its system Staphylococcus epidermidis. As to the kind of experiment: Antimicrobial activity against Staphylococcus epidermidis RCMB 010024 after overnight incubation by macro-tube dilution technique. The essentials: as §1
Assay [18] deals with Aspergillus fumigatus. As to the kind of experiment: Antimicrobial activity against Aspergillus fumigatus RCMB 02564 after 72 hrs by macro-tube dilution technique. The settings on record: RCMB 02564, 72 h. In a few lines: as §3
Assay [19] concerns Aspergillus clavatus. The assay can be described thus: Antimicrobial activity against Aspergillus clavatus RCMB 02593 assessed as diameter of zone inhibition at 5 mg/ml after 72 hrs by agar well diffusion assay. The settings on record: RCMB 02593, 72 h, read-out: DIZ. The essentials:
as §2

Assay [20] deals with Aspergillus fumigatus. As to the kind of experiment: Antimicrobial activity against Aspergillus fumigatus RCMB 02564 assessed as diameter of zone inhibition at 1 mg/ml after 72 hrs by agar well diffusion assay. The note with it: RCMB 02564, 72 h, read-out: DIZ.
The subject of assay [21] is Aspergillus clavatus. The assay can be described thus: Antimicrobial activity against Aspergillus clavatus RCMB 02593 assessed as diameter of zone inhibition at 1 mg/ml after 72 hrs by agar well diffusion assay. The settings on record: RCMB 02593, 72 h, read-out: DIZ.
Assay [22] deals with Candida albicans. As to the kind of experiment: Antimicrobial activity against Candida albicans RCMB 05035 assessed as diameter of zone inhibition at 1 mg/ml after 72 hrs by agar well diffusion assay. The settings on record: RCMB 05035, 72 h, read-out: DIZ.
The subject of assay [23] is Staphylococcus epidermidis. As to the kind of experiment: Potency index, ratio of Amphotericin B IC50 to compound IC50 for Staphylococcus epidermidis RCMB 010024.
For assay [24], the system named is Candida albicans. The assay can be described thus: Potency index, ratio of Amphotericin B IC50 to compound IC50 for Candida albicans RCMB 05035.
Assay [25] has as its system Shigella flexneri. As to the kind of experiment: Potency index, ratio of Gentamycin IC50 to compound IC50 for Shigella flexneri RCMB 0100542.
The subject of assay [26] is Aspergillus clavatus. As to the kind of experiment: Potency index, ratio of Amphotericin B IC50 to compound IC50 for Aspergillus clavatus RCMB 02593.

In ChEMBL document CHEMBL4138150, “Quinoline derivatives bearing pyrazole moiety: Synthesis and biological evaluation as possible antibacterial and antifungal agents” (2018) one finds MIC, zone of inhibition and Ratio data, which are given here for 4 compounds.

Converted amounts (≈) assume the structure as drawn.

As a reminder, the MIC is the lowest concentration found to suppress growth. The low end stands for a more susceptible organism, the high end for a less susceptible organism. For the compound `Clc1ccccc1C1CC(c2ccc(Oc3ccc4ccccc4n3)cc2)=NN1` (stereo unspecified), the MIC is 1.95 µg/mL (≈ 4.88 µM) in the assay on Shigella flexneri [1]; 0.97 µg/mL (≈ 2.43 µM) with Staphylococcus aureus [2]; 15.6 µg/mL (≈ 39.1 µM) in the assay with Aspergillus clavatus [4]; 0.97 µg/mL (≈ 2.43 µM) in the assay on Proteus vulgaris [5]; 1.95 µg/mL (≈ 4.88 µM) in the assay with Candida albicans [6]; 1.95 µg/mL (≈ 4.88 µM) against Klebsiella pneumoniae [9]. Further, the figures for the minimum inhibitory concentration (MIC) (against Bacillus subtilis [16]; in assay [17]; with Aspergillus fumigatus [18]) were 1.95 µg/mL (≈ 4.88 µM), 0.97 µg/mL (≈ 2.43 µM) and 7.81 µg/mL (≈ 19.5 µM), respectively. Besides, the zone of inhibition at 5000 µg/mL amounted to 18.5 mm with Candida albicans [3]; 24.2 mm in the assay on Bacillus subtilis [7]; 25.3 mm in assay [8]; 23.6 mm with Proteus vulgaris [11]; 22.8 mm in the assay on Klebsiella pneumoniae [12]; 21.4 mm in the assay with Aspergillus fumigatus [13]. Further, the zone of inhibition at 5000 µg/mL stood at 23.9 mm in the assay with Staphylococcus aureus [14], 23.6 mm in the assay with Shigella flexneri [15] and 17.5 mm with Aspergillus clavatus [19]. For the same compound, the Ratio in the assay with Proteus vulgaris [10] was 2.
For `C[C@@H]1[C@H](O)[C@@H](C)/C=C/C=C/C=C/C=C/C=C/C=C/C=C/[C@H](O[C@@H]2O[C@H](C)[C@@H](O)[C@H](N)[C@@H]2O)C[C@@H]2O[C@](O)(C[C@@H](O)C[C@@H](O)[C@H](O)CC[C@@H](O)C[C@@H](O)CC(=O)O[C@H]1C)C[C@H](O)[C@H]2C(=O)O` [AMPHOTERICIN B], the figures for the MIC against Aspergillus clavatus [4], against Candida albicans [6] and against Aspergillus fumigatus [18] were 1.95 µg/mL (≈ 2.11 µM), 0.48 µg/mL (≈ 0.519 µM) and 0.97 µg/mL (≈ 1.05 µM), respectively. In addition, the values for the zone of inhibition at 1000 µg/mL in the assay with Aspergillus fumigatus [20], in the assay on Aspergillus clavatus [21] and in the assay with Candida albicans [22] were 23.7 mm, 21.9 mm and 26.4 mm, respectively.
As to `COc1ccc(C2CC(c3ccc(Oc4ccc5ccccc5n4)cc3)=NN2c2ccccc2)cc1` (stereo unspecified), the MIC with Shigella flexneri [1] is 0.48 µg/mL (≈ 1.02 µM); in the assay on Staphylococcus aureus [2] it was 0.24 µg/mL (≈ 0.509 µM); against Aspergillus clavatus [4], 3.9 µg/mL (≈ 8.27 µM); with Proteus vulgaris [5], 9.9 µg/mL (≈ 21 µM); in the assay on Candida albicans [6] it was 0.48 µg/mL (≈ 1.02 µM); in the assay with Klebsiella pneumoniae [9] it was 3.9 µg/mL (≈ 8.27 µM). For the same compound, the MIC with Bacillus subtilis [16] stood at 0.06 µg/mL (≈ 0.127 µM); in [17], 0.24 µg/mL (≈ 0.509 µM); in the assay on Aspergillus fumigatus [18] it was 1.95 µg/mL (≈ 4.14 µM). The zone of inhibition at 5000 µg/mL in the assay with Candida albicans [3] was 23.5 mm; with Bacillus subtilis [7] it was 28.7 mm; in assay [8], 26.2 mm; in the assay with Proteus vulgaris [11] it was 24.5 mm; in the assay with Klebsiella pneumoniae [12], 26.1 mm; in the assay with Aspergillus fumigatus [13] it was 23.5 mm. The zone of inhibition at 5000 µg/mL came out at 29 mm in the assay on Staphylococcus aureus [14], 23.3 mm in the assay on Shigella flexneri [15] and 22.9 mm in the assay with Aspergillus clavatus [19]. Besides, in assay [23], the Ratio was 2.
In the case of `N#Cc1c(-c2ccc(Cl)cc2Cl)nn(-c2ccc3ccccc3n2)c1N`, the MIC against Shigella flexneri [1] stood at 0.12 µg/mL (≈ 0.316 µM); with Staphylococcus aureus [2], 0.49 µg/mL (≈ 1.29 µM); against Aspergillus clavatus [4], 0.49 µg/mL (≈ 1.29 µM); in the assay on Proteus vulgaris [5], 0.98 µg/mL (≈ 2.58 µM); against Candida albicans [6] it was 0.12 µg/mL (≈ 0.316 µM); in the assay with Klebsiella pneumoniae [9], 0.49 µg/mL (≈ 1.29 µM). The MIC was 0.12 µg/mL (≈ 0.316 µM) against Bacillus subtilis [16], 0.49 µg/mL (≈ 1.29 µM) in [17] and 0.98 µg/mL (≈ 2.58 µM) in the assay with Aspergillus fumigatus [18]. The zone of inhibition at 5000 µg/mL stood at 24.8 mm in the assay on Candida albicans [3]; 25.8 mm in the assay with Bacillus subtilis [7]; 22.3 mm in assay [8]; 20.6 mm in the assay on Proteus vulgaris [11]; 21.6 mm in the assay on Klebsiella pneumoniae [12]; 20.9 mm in the assay on Aspergillus fumigatus [13]. Further, the zone of inhibition at 5000 µg/mL stood at 21.6 mm in the assay on Staphylococcus aureus [14], 23.2 mm with Shigella flexneri [15] and 22.3 mm with Aspergillus clavatus [19]. The Ratio worked out at 4 in the assay with Candida albicans [24], 4 with Shigella flexneri [25], 2 in the assay with Proteus vulgaris [10] and 4 in the assay with Aspergillus clavatus [26].
